SMILES strings stand for the structures.

The first series addresses T1, Guanylate cyclase soluble subunit alpha-1 (Rattus norvegicus) (UniProt P19686).
T1 sequence (whole entry): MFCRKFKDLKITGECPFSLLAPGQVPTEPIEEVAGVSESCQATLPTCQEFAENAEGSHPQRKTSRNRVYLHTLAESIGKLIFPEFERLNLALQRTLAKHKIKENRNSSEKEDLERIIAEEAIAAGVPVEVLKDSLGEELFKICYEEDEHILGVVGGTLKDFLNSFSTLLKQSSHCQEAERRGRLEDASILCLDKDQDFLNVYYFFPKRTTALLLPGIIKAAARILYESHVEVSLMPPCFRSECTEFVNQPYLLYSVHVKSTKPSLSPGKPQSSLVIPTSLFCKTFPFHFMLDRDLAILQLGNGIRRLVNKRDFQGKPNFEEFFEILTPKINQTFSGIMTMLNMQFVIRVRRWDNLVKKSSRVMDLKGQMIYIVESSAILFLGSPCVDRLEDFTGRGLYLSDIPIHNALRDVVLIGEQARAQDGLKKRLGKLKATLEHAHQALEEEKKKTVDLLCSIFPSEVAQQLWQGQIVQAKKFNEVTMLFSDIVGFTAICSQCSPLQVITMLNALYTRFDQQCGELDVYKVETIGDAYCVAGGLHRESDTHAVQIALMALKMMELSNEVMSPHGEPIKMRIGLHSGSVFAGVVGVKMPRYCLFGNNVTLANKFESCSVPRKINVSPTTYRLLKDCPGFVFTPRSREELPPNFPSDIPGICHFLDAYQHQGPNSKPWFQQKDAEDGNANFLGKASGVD
Briefly: Stimulation of rat recombinant sGCalpha1 subunit expressed in CHO cells using alpha-[32P]GTP as substrate assessed as >=3 fold increase in [32P]cGMP formation after 10 mins by radioimmunoassay. The class given is cell-based.
Settings: not given
Take `COC(=O)N(Cc1ccccc1F)c1c(N)nc(-c2nn(Cc3ccccc3F)c3ncccc23)nc1N`: the MEC came to 0.1 µM.
Turning to `COC(=O)Nc1c(N)nc(-c2nc(Cc3ccccc3F)c3ncccn23)nc1N`, the MEC turned out to be 1.7 µM.
Still for that read-out and setting: to `Nc1nc(-c2nn(Cc3ccccc3F)c3ncccc23)nc(N)c1NC(=O)OCC1CC1` belongs 0.2 µM; to `Nc1nc(-c2nn(Cc3ccccc3F)c3ncccc23)nc(N)c1N1C[C@H](C(F)(F)F)OC1=O`, 0.2 µM.
Same read-out and setting: to `CC1(C)CN(c2c(N)nc(-c3nn(Cc4ccccc4F)c4ncccc34)nc2N)C(=O)O1` belongs 0.2 µM.
For `COC(=O)N(CC(F)(F)F)c1c(N)nc(-c2nn(Cc3ccccc3F)c3ncccc23)nc1N`, the MEC was 0.1 µM.
The same measure, in the same setting: under `COC(=O)N(CC(F)F)c1c(N)nc(-c2nn(Cc3ccccc3F)c3ncccc23)nc1N` stands 0.1 µM; under `COC(=O)Nc1c(N)nc(-n2nc(Cc3ccccc3F)c3ncccc32)nc1N`, 1.2 µM.
On the same count and under the same terms, under `COC(=O)N(Cc1ccc(F)cc1)c1c(N)nc(-c2nn(Cc3ccccc3F)c3ncccc23)nc1N` stands 0.7 µM.
Same read-out and setting: under `CCN(C(=O)OC)c1c(N)nc(-c2nn(Cc3ccccc3F)c3ncccc23)nc1N` stands 0.2 µM; under `COC(=O)Nc1c(N)nc(-c2nn(Cc3ccccc3F)c3nnccc23)nc1N`, 2 µM.

Tested on in another series: not listed separately
Briefly: Clearance in iv dosed Wistar rat blood after 24 hrs by LC-MS analysis. The class given is ADME, organism-based. To be noted: whole blood. The gist of the method: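 Male Wistar rats and female beagle dogs. iv in plasma/DMSO (rat) or H2O/PEG 400/EtOH (dog). Oral gavage in H2O/PEG 400/EtOH for both. Rats jugular-catheterised ≥1 d before dosing. Usually >10 blood samples, at least two after 24 h. Plasma quantified by LC-MS with internal standard. CL, t1/2, Vss and F calculated from plasma curves. Blood clearance via blood/plasma ratio (20 min blood incubation).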
On to `COC(=O)Nc1c(N)nc(-c2nc(Cc3ccccc3F)c3ncccn23)nc1N`, for which the clearance – broadly, a measure of how efficiently the substance is removed, as volume per time – is 30 mL/min/kg.
For `COC(=O)Nc1c(N)nc(-n2nc(Cc3ccccc3F)c3ncccc32)nc1N`, the clearance is 16.7 mL/min/kg.
On the same count and under the same terms, to `COC(=O)Nc1c(N)nc(-c2nn(Cc3ccccc3F)c3nnccc23)nc1N` belongs 63.3 mL/min/kg.

For a further series, the system named is Saphenous artery. Briefly: Vasorelaxant activity in nirate-tolerant Chinchilla rabbit saphenous artery ring administered at the beginning of the last resting period of 28 mins in presence of sorbide dinitrate. To be noted: Oryctolagus cuniculus. Type of series: functional.
With `O=[N+]([O-])OCC(CO[N+](=O)[O-])O[N+](=O)[O-]` [NITROGLYCERIN], the IC50 (commonly the concentration that gives 50% inhibition) was determined as 9.6 nM.

The test system of a further series is Saphenous artery. Briefly: Vasorelaxant activity in normal Chinchilla rabbit saphenous artery ring administered at the beginning of the last resting period of 28 mins. Type of series: functional. To be noted: Oryctolagus cuniculus.
`O=[N+]([O-])OCC(CO[N+](=O)[O-])O[N+](=O)[O-]` [NITROGLYCERIN] registered an IC50 of 1.9 nM.

Tested on in the next series: not listed separately
Briefly: Clearance in rat hepatocytes at 1 uM up to 90 mins by LC-MS/MS analysis.
Settings: not given
Type of series: ADME, cell-based, Hepatocyte. The gist of the method:
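Rat hepatocytes at 1 × 10^6 viable cells/mL (trypan blue-corrected) in Williams' medium E, 1 μM substrate, MeCN ≤1%, 37 °C, pH 7.4. Sampled at 2−90 min, quenched with MeCN, analysed by LC-MS/MS.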
On to `COC(=O)N(Cc1ccccc1F)c1c(N)nc(-c2nn(Cc3ccccc3F)c3ncccc23)nc1N`, for which the CLhep predicted at 1 µM is 53.3 mL/min/kg.
Same read-out and setting: to `Nc1nc(-c2nn(Cc3ccccc3F)c3ncccc23)nc(N)c1NC(=O)OCC1CC1` belongs 23.3 mL/min/kg; to `CC1(C)CN(c2c(N)nc(-c3nn(Cc4ccccc4F)c4ncccc34)nc2N)C(=O)O1`, 21.7 mL/min/kg; to `COC(=O)N(CC(F)(F)F)c1c(N)nc(-c2nn(Cc3ccccc3F)c3ncccc23)nc1N`, 15 mL/min/kg.
As to `COC(=O)N(CC(F)F)c1c(N)nc(-c2nn(Cc3ccccc3F)c3ncccc23)nc1N`, the CLhep predicted at 1 µM was 6.67 mL/min/kg.
On the same count and under the same terms, to `COC(=O)Nc1c(N)nc(-n2nc(Cc3ccccc3F)c3ncccc32)nc1N` belongs under 1.67 mL/min/kg; to `COC(=O)N(Cc1ccc(F)cc1)c1c(N)nc(-c2nn(Cc3ccccc3F)c3ncccc23)nc1N`, 40 mL/min/kg; to `CCN(C(=O)OC)c1c(N)nc(-c2nn(Cc3ccccc3F)c3ncccc23)nc1N`, 11.7 mL/min/kg.
On the same count and under the same terms, to `COC(=O)Nc1c(N)nc(-c2nn(Cc3ccccc3F)c3nnccc23)nc1N` belongs under 1.67 mL/min/kg.
